“And” between values parts separate entries of the source, which are not always exact repeats. Equal values may be shown once.
Assays:
Mus musculus [1] = experiment: Effect on ip implanted EAC by ip administration for 5 days at 40 mg/kg was measured as increase in mean life span; format: functional; settings: 120 h, route intraperitoneal
Summary of the method: (§1)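 Drug in 0.9% NaCl was given ip for 5 consecutive days from 24 h after inoculation. ILS % came from treated vs control mean survival time, followed for 80 days.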

Mus musculus [2] = experiment: Effect on ip implanted syngeneic B16 melanoma by ip administration for 9 days at 2.5 mg/kg was measured as increase in mean life span; settings: 216 h
Mus musculus [3] = experiment: Number of survivors out of 6 ip-ip implanted EAC leukemia mouse tested after 80 days at 40 mg/kg; format: functional
Summary of the method: (§2)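 Drug dissolved and diluted in saline just before use, given ip for 5 consecutive days starting 24 h after implant. Six mice per dose. Survivors counted at 80 days; ILS % taken from mean survival time of treated vs control mice.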

Mus musculus [4] = experiment: Effect on ip implanted sarcoma 180 by ip administration for 5 days at 10 mg/kg was measured as increase in mean life span; format: functional; settings: Sarcoma-180, ip, 120 h, route intraperitoneal
Summary of the method: (§3)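 Saline-dissolved drug was dosed ip daily for 5 consecutive days starting 24 h later. Readout was ILS % (mean survival time of treated vs control) over an 80-day observation.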

Mus musculus [5] = experiment: Antitumor activity against ip implanted L1210 leukemia in mouse after ip administration of 5 mg/kg for 5 days expressed as increase in mean life span; format: functional; settings: Mus musculus, L1210, ip, 120 h, route intraperitoneal
Summary of the method: (§4)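 Drug was dissolved in 0.9% NaCl, diluted just before use and given ip once daily for 5 consecutive days, starting 24 h after transplant. ILS % = mean survival time of treated vs control mice, observed for 80 days.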

Mus musculus [6] = experiment: Antitumor activity against ip implanted L1210 leukemia in mouse after ip administration of 30 mg/kg for 5 days expressed as increase in mean life span; format: functional; settings: Mus musculus, L1210, ip, 120 h, route intraperitoneal; summary of the method: as §4
Mus musculus [7] = experiment: Number of survivors out of 6 ip implanted sarcoma 180 leukemia mouse tested after 80 days at 80 mg/kg; format: functional; settings: route intraperitoneal; summary of the method: as §2
Mus musculus [8] = experiment: Effect on ip implanted syngeneic B16 melanoma by ip administration for 9 days at 10 mg/kg was measured as increase in mean life span; settings: 216 h
Mus musculus [9] = experiment: Effect on ip implanted sarcoma 180 by ip administration for 5 days at 80 mg/kg was measured as increase in mean life span; format: functional; settings: Sarcoma-180, ip, 120 h, route intraperitoneal; summary of the method: as §3
Mus musculus [10] = experiment: Antitumor activity against ip implanted L1210 leukemia in mouse after ip administration of 1.25 mg/kg for 5 days expressed as increase in mean life span; format: functional; settings: 120 h, route intraperitoneal; summary of the method: as §4
Mus musculus [11] = experiment: Number of survivors out of 6 ip implanted P388 leukemia mouse tested after 80 days at 20 mg/kg; format: functional; settings: route intraperitoneal
Summary of the method: (§5)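 P388 leukemia, 10^6 ascitic cells implanted ip in female BDF1 mice. Drug in saline given ip for 5 consecutive days from 24 h after transplant. Groups of six per dose level. Survivors/total recorded at the 80-day end of observation; ILS % from treated/control mean survival time.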

Mus musculus [12] = experiment: Effect on ip implanted EAC by ip administration for 5 days at 80 mg/kg was measured as increase in mean life span; format: functional; settings: 120 h, route intraperitoneal; summary of the method: as §1
Mus musculus [13] = experiment: Effect on ip implanted EAC by ip administration for 5 days at 5 mg/kg was measured as increase in mean life span; format: functional; settings: 120 h, route intraperitoneal; summary of the method: as §1
Mus musculus [14] = experiment: Effect on ip implanted syngeneic B16 melanoma by ip administration for 9 days at 5 mg/kg was measured as increase in mean life span; settings: 216 h
Mus musculus [15] = experiment: Number of survivors out of 6 ip-ip implanted L1210 leukemia mouse tested after 80 days at 40 mg/kg; format: functional
Summary of the method: (§6)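 Female BDF1 mice implanted ip with ascitic fluid holding 10^5 L1210 cells. Saline-dissolved drug given ip daily on days 1-5, starting 24 h after implant. Six mice per dose group, followed 80 days. Survivors/total counted at day 80; ILS % from mean survival time vs controls.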

Mus musculus [16] = experiment: Effect on ip implanted sarcoma 180 by ip administration for 5 days at 20 mg/kg was measured as increase in mean life span; format: functional; settings: Sarcoma-180, ip, 120 h, route intraperitoneal; summary of the method: as §3
Mus musculus [17] = experiment: Effect on ip implanted sarcoma 180 by ip administration for 5 days at 40 mg/kg was measured as increase in mean life span; format: functional; settings: Sarcoma-180, ip, 120 h, route intraperitoneal; summary of the method: as §3
Mus musculus [18] = experiment: Number of survivors out of 6 ip-ip implanted EAC leukemia mouse tested after 80 days at 80 mg/kg; format: functional; summary of the method: as §2
Mus musculus [19] = experiment: Effect on ip implanted EAC by ip administration for 5 days at 10 mg/kg was measured as increase in mean life span; format: functional; settings: 120 h, route intraperitoneal; summary of the method: as §1
Mus musculus [20] = experiment: Antitumor activity against iv implanted L1210 leukemia in mouse after ip administration of 20 mg/kg for 5 days expressed as increase in mean life span; format: functional
Mus musculus [21] = experiment: Antitumor activity against ip implanted P388 leukemia in mouse after iv administration of 10 mg/kg for 5 days expressed as increase in mean life span; settings: 120 h
Mus musculus [22] = experiment: Antitumor activity against ip implanted P388 leukemia in mouse after iv administration of 20 mg/kg for 5 days expressed as increase in mean life span; settings: 120 h
Mus musculus [23] = experiment: Number of survivors out of 6 ip-ip implanted EAC leukemia mouse tested after 80 days at 20 mg/kg; format: functional; summary of the method: as §2
Mus musculus [24] = experiment: Antitumor activity against ip implanted L1210 leukemia in mouse after ip administration of 40 mg/kg for 5 days expressed as increase in mean life span; format: functional; settings: 120 h, route intraperitoneal; summary of the method: as §4
Mus musculus [25] = experiment: Effect on ip implanted syngeneic B16 melanoma by ip administration of 20 mg/kg for 9 days measured as increase in mean life span; settings: 216 h
Mus musculus [26] = experiment: Antitumor activity against iv implanted L1210 leukemia in mouse after ip administration of 10 mg/kg for 5 days expressed as increase in mean life span; format: functional
Mus musculus [27] = experiment: Number of survivors out of 6 ip implanted L1210 leukemia mouse, tested after 80 days at 30 mg/kg; format: functional; settings: route intraperitoneal; summary of the method: as §6
Mus musculus [28] = experiment: Antitumor activity against ip implanted L1210 leukemia in mouse after ip administration of 10 mg/kg for 5 days expressed as increase in mean life span; format: functional; settings: Mus musculus, L1210, ip, 120 h, route intraperitoneal; summary of the method: as §4
Mus musculus [29] = experiment: Inhibition of sc implanted syngeneic colon 38 carcinoma by ip administration at 20 mg/kg was on 1, 3, 5, 7, 9 days measured as inhibition ratio; format: functional; settings: route subcutaneous
Summary of the method: (§7)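 Tumor homogenate (70 mg) implanted into the axillary region of female BDF1 mice. Drug dissolved in 0.9% NaCl and diluted with saline just before use, then given ip on days 1, 3, 5, 7 and 9. Tumor length and width were measured by caliper on day 20 after inoculation and converted to estimated weight. Result reported as treated vs control tumor weight, T/C %.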

Mus musculus [30] = experiment: Inhibition of sc implanted syngeneic colon 38 carcinoma by ip administration at 50 mg/kg was on 1, 3, 5, 7, 9 days measured as inhibition ratio; format: functional; settings: route subcutaneous; summary of the method: as §7
Mus musculus [31] = experiment: Inhibition of sc implanted syngeneic colon 38 carcinoma by ip administration at 30 mg/kg was on 1, 3, 5, 7, 9 days measured as inhibition ratio; format: functional; settings: route subcutaneous; summary of the method: as §7
Mus musculus [32] = experiment: Number of survivors out of 6 ip implanted sarcoma 180 leukemia mouse tested after 80 days at 40 mg/kg; format: functional; settings: route intraperitoneal; summary of the method: as §2
Mus musculus [33] = experiment: Number of survivors out of 6 ip-ip implanted L1210 leukemia mouse tested after 80 days at 20 mg/kg; format: functional; summary of the method: as §6
Mus musculus [34] = experiment: Antitumor activity against ip implanted L1210 leukemia in mouse after ip administration of 20 mg/kg for 5 days expressed as increase in mean life span; format: functional; settings: 120 h, route intraperitoneal; summary of the method: as §4
Mus musculus [35] = experiment: Number of survivors out of 6 ip-iv implanted L1210 leukemia mouse tested after 80 days at 30 mg/kg; format: functional
Summary of the method: (§8)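 Female BDF1 mice bearing ip-implanted leukemia: 10^5 cells for L1210, 10^6 cells for P388. Drug dissolved in saline, given iv for 5 consecutive days beginning 24 h post-implant. Six mice per dose. Survivors scored at 80 days; ILS % from mean survival time relative to controls.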

Mus musculus [36] = experiment: Inhibition of sc implanted syngeneic colon 38 carcinoma by ip administration at 40 mg/kg was on 1, 3, 5, 7, 9 days measured as inhibition ratio; format: functional; settings: route subcutaneous; summary of the method: as §7
Mus musculus [37] = experiment: Number of survivors out of 6 ip implanted EAC leukemia mouse tested after 80 days at 10 mg/kg; format: functional; settings: route intraperitoneal; summary of the method: as §2
Mus musculus [38] = experiment: Effect on ip implanted EAC by ip administration at 20 mg/kg was for 5 days measured as increase in mean life span; format: functional; settings: 120 h, route intraperitoneal; summary of the method: as §1
Mus musculus [39] = experiment: Antitumor activity against ip implanted L1210 leukemia in mouse after iv administration of 30 mg/kg for 5 days expressed as increase in mean life span; settings: 120 h
Mus musculus [40] = experiment: Number of survivors out of 6 ip implanted P388 leukemia mouse tested after 80 days at 10 mg/kg; format: functional; settings: route intraperitoneal; summary of the method: as §5
Mus musculus [41] = experiment: Number of survivors out of 6 ip implanted P388 leukemia mouse tested after 80 days at 40 mg/kg; format: functional; settings: route intraperitoneal; summary of the method: as §5
Mus musculus [42] = experiment: Number of survivors out of 6 ip-iv implanted P388 leukemia mouse tested after 80 days at 20 mg/kg; format: functional; summary of the method: as §8

## Cc1c2cc[n+]([C@@H]3OC[C@H](O)[C@H](O)[C@H]3O)cc2c(C)c2c1[nH]c1ccc(O)cc12.[Br-]
Mus musculus [1]
  ILS at 40 mg/kg: > 518%
Mus musculus [2]
  ILS at 2.5 mg/kg: 38%
Mus musculus [3]
  Cures@ 40mg/kg: 5
Mus musculus [4]
  ILS at 10 mg/kg: 117%
Mus musculus [5]
  ILS at 5 mg/kg: 57%
Mus musculus [6]
  ILS at 30 mg/kg: > 860%
Mus musculus [7]
  Cures@ 80 mg/kg: 2
Mus musculus [8]
  ILS at 10 mg/kg: 46%
Mus musculus [9]
  ILS at 80 mg/kg: > 353%
Mus musculus [10]
  ILS at 1.25 mg/kg: 37%
Mus musculus [11]
  Cures: 3
Mus musculus [12]
  ILS at 80 mg/kg: > 492%
Mus musculus [13]
  ILS at 5 mg/kg: 95%
Mus musculus [14]
  ILS at 5 mg/kg: 44%
Mus musculus [15]
  Cures: 4
Mus musculus [16]
  ILS at 20 mg/kg: 282%
Mus musculus [17]
  ILS at 40 mg/kg: > 339%
Mus musculus [18]
  Cures: 5
Mus musculus [19]
  ILS at 10 mg/kg: > 297%
Mus musculus [20]
  ILS: 198% and >549%
Mus musculus [21]
  ILS at 10 mg/kg: 83%
Mus musculus [22]
  ILS at 20 mg/kg: > 394%
Mus musculus [23]
  Cures@ 20mg/kg: 1
Mus musculus [24]
  ILS at 40 mg/kg: > 713%
Mus musculus [25]
  ILS at 20 mg/kg: 60%
Mus musculus [26]
  ILS: 82% and >214%
Mus musculus [27]
  Cures: 5
Mus musculus [28]
  ILS at 10 mg/kg: 113%
Mus musculus [29]
  T/C @ 20mg/kg: 66%
Mus musculus [30]
  T/C @ 50mg/kg: 4%
Mus musculus [31]
  T/C @ 30mg/kg: 59%
Mus musculus [32]
  Cures@ 40mg/kg: 2
Mus musculus [33]
  Cures: 1
Mus musculus [34]
  ILS at 20 mg/kg: > 251%
Mus musculus [35]
  Cures: 2
Mus musculus [36]
  T/C @ 40mg/kg: 7%
Mus musculus [37]
  Cures@ 10mg/kg: 1
Mus musculus [38]
  ILS at 20 mg/kg: > 338%
Mus musculus [39]
  ILS at 30 mg/kg: > 344%
Mus musculus [40]
  Cures: 1
Mus musculus [41]
  Cures: 6
Mus musculus [42]
  Cures: 2

Source: ChEMBL document CHEMBL1124260, “Synthesis and antitumor activity of quaternary ellipticine glycosides, a series of novel and highly active antitumor agents” (1988)
